# Reference: ChEMBL document CHEMBL4390639, “Design, Synthesis, and Biological Evaluation of Novel Allosteric Protein Disulfide Isomerase Inhibitors” (J Med Chem, 2019)
# Assays:
# U-87 MG [1] = test: Cytotoxicity against human U87MG cells assessed as inhibition of cell proliferation at <IC50 treated for 24 hrs, measured after 10 days by colony formation assay relative to control
# U-87 MG [2] = test: Up regulation of HSPH1 gene expression in human U87MG cells at 10 uM incubated for 4 hrs followed by bromouridine addition during last 30 mins of incubation by TRIzol-reagent based Bru-Seq analysis relative to control; type: functional, U-87MG ATCC
# Procedure, shortened: (§1)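 U87MG cells exposed to compound or DMSO vehicle for 4 h, with 2 mM bromouridine added for the final 30 min. Total RNA isolated with TRIzol; Bru-labelled nascent RNA captured on anti-BrdU antibody-conjugated magnetic beads and sequenced. Transcript abundance expressed as RPKM relative to DMSO. Experiment performed once.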
# U-87 MG [3] = test: Up regulation of HMOX1 gene expression in human U87MG cells at 10 uM incubated for 4 hrs followed by bromouridine addition during last 30 mins of incubation by TRIzol-reagent based Bru-Seq analysis relative to control; type: functional, U-87MG ATCC
# Procedure, shortened: as §1
# U-87 MG [4] = test: Down regulation of AKAP5 gene expression in human U87MG cells at 10 uM incubated for 4 hrs followed by bromouridine addition during last 30 mins of incubation by TRIzol-reagent based Bru-Seq analysis relative to control; type: functional, U-87MG ATCC
# U-87 MG [5] = test: Up regulation of DNAJB1 gene expression in human U87MG cells at 10 uM incubated for 4 hrs followed by bromouridine addition during last 30 mins of incubation by TRIzol-reagent based Bru-Seq analysis relative to control; type: functional, U-87MG ATCC
# Procedure, shortened: as §1
# U-87 MG [6] = test: Up regulation of GCNT3 gene expression in human U87MG cells at 10 uM incubated for 4 hrs followed by bromouridine addition during last 30 mins of incubation by TRIzol-reagent based Bru-Seq analysis relative to control; type: functional, U-87MG ATCC
# Procedure, shortened: as §1
# U-87 MG [7] = test: Down regulation of NFIA gene expression in human U87MG cells at 10 uM incubated for 4 hrs followed by bromouridine addition during last 30 mins of incubation by TRIzol-reagent based Bru-Seq analysis relative to control; type: functional, U-87MG ATCC
# Procedure, shortened: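 Nascent transcription (Bru-seq) in U87MG cells: treatment at 10 μM for 4 h, with 2 mM bromouridine added for the final 30 min. Total RNA isolated with TRIzol; Bru-labelled RNA captured using anti-BrdU antibody on magnetic beads, then sequenced. Transcript traces reported as RPKM compared with DMSO-treated cells. Single experiment.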
# U-87 MG [8] = test: Down regulation of FKBP7 gene expression in human U87MG cells at 10 uM incubated for 4 hrs followed by bromouridine addition during last 30 mins of incubation by TRIzol-reagent based Bru-Seq analysis relative to control; type: functional, U-87MG ATCC
# U-87 MG [9] = test: Down regulation of ANKRD36B gene expression in human U87MG cells at 10 uM incubated for 4 hrs followed by bromouridine addition during last 30 mins of incubation by TRIzol-reagent based Bru-Seq analysis relative to control; type: functional, U-87MG ATCC
# U-87 MG [10] = test: Up regulation of NR4A1 gene expression in human U87MG cells at 10 uM incubated for 4 hrs followed by bromouridine addition during last 30 mins of incubation by TRIzol-reagent based Bru-Seq analysis relative to control; type: functional, U-87MG ATCC
# Procedure, shortened: as §1
# U-87 MG [11] = test: Down regulation of ZNF404 gene expression in human U87MG cells at 10 uM incubated for 4 hrs followed by bromouridine addition during last 30 mins of incubation by TRIzol-reagent based Bru-Seq analysis relative to control; type: functional, U-87MG ATCC
# Procedure, shortened: as §1
# U-87 MG [12] = test: Down regulation of CCNA2 gene expression in human U87MG cells at 10 uM incubated for 4 hrs followed by bromouridine addition during last 30 mins of incubation by TRIzol-reagent based Bru-Seq analysis relative to control; type: functional, U-87MG ATCC
# U-87 MG [13] = test: Up regulation of NUPR1 gene expression in human U87MG cells at 10 uM incubated for 4 hrs followed by bromouridine addition during last 30 mins of incubation by TRIzol-reagent based Bru-Seq analysis relative to control; type: functional, U-87MG ATCC
# Procedure, shortened: as §1
# U-87 MG [14] = test: Down regulation of LYPD6 gene expression in human U87MG cells at 10 uM incubated for 4 hrs followed by bromouridine addition during last 30 mins of incubation by TRIzol-reagent based Bru-Seq analysis relative to control; type: functional, U-87MG ATCC
# U-87 MG [15] = test: Down regulation of CTGF gene expression in human U87MG cells at 16 uM incubated for 4 hrs followed by bromouridine addition during last 30 mins of incubation by TRIzol-reagent based Bru-Seq analysis relative to control; type: functional, U-87MG ATCC
# U-87 MG [16] = test: Up regulation of OSGIN1 gene expression in human U87MG cells at 16 uM incubated for 4 hrs followed by bromouridine addition during last 30 mins of incubation by TRIzol-reagent based Bru-Seq analysis relative to control; type: functional, U-87MG ATCC
# Procedure, shortened: as §1
# U-87 MG [17] = test: Up regulation of FTH1 gene expression in human U87MG cells at 16 uM incubated for 4 hrs followed by bromouridine addition during last 30 mins of incubation by TRIzol-reagent based Bru-Seq analysis relative to control; type: functional, U-87MG ATCC
# Procedure, shortened: as §1
# U-87 MG [18] = test: Down regulation of AC124276.2 gene expression in human U87MG cells at 16 uM incubated for 4 hrs followed by bromouridine addition during last 30 mins of incubation by TRIzol-reagent based Bru-Seq analysis relative to control; type: functional, U-87MG ATCC
# U-87 MG [19] = test: Up regulation of KCNE4 gene expression in human U87MG cells at 16 uM incubated for 4 hrs followed by bromouridine addition during last 30 mins of incubation by TRIzol-reagent based Bru-Seq analysis relative to control; type: functional, U-87MG ATCC
# Procedure, shortened: as §1
# U-87 MG [20] = test: Up regulation of HSPA1B gene expression in human U87MG cells at 16 uM incubated for 4 hrs followed by bromouridine addition during last 30 mins of incubation by TRIzol-reagent based Bru-Seq analysis relative to control; type: functional, U-87MG ATCC
# Procedure, shortened: as §1
# U-87 MG [21] = test: Down regulation of LRRN3 gene expression in human U87MG cells at 16 uM incubated for 4 hrs followed by bromouridine addition during last 30 mins of incubation by TRIzol-reagent based Bru-Seq analysis relative to control; type: functional, U-87MG ATCC
# Procedure, shortened: as §1
# U-87 MG [22] = test: Up regulation of BCO2 gene expression in human U87MG cells at 16 uM incubated for 4 hrs followed by bromouridine addition during last 30 mins of incubation by TRIzol-reagent based Bru-Seq analysis relative to control; type: functional, U-87MG ATCC
# Procedure, shortened: as §1
# U-87 MG [23] = test: Down regulation of C8orf4 gene expression in human U87MG cells at 16 uM incubated for 4 hrs followed by bromouridine addition during last 30 mins of incubation by TRIzol-reagent based Bru-Seq analysis relative to control; type: functional, U-87MG ATCC
# Procedure, shortened: as §1
# U-87 MG [24] = test: Down regulation of STRA6 gene expression in human U87MG cells at 16 uM incubated for 4 hrs followed by bromouridine addition during last 30 mins of incubation by TRIzol-reagent based Bru-Seq analysis relative to control; type: functional, U-87MG ATCC
# Procedure, shortened: as §1
# U-87 MG [25] = test: Down regulation of AC022601.1 gene expression in human U87MG cells at 16 uM incubated for 4 hrs followed by bromouridine addition during last 30 mins of incubation by TRIzol-reagent based Bru-Seq analysis relative to control; type: functional, U-87MG ATCC
# U-87 MG [26] = test: Up regulation of HSPH1 gene expression in human U87MG cells at 16 uM incubated for 4 hrs followed by bromouridine addition during last 30 mins of incubation by TRIzol-reagent based Bru-Seq analysis relative to control; type: functional, U-87MG ATCC
# Procedure, shortened: as §1
compound,measurement,setting,value
CCCCCN(CCCCC)S(=O)(=O)c1ccc(C(=O)/C=C/c2cccc(C#N)c2)cc1,inhibition (INH),U-87 MG [1],>50%
same,fold change (FC),U-87 MG [2],20
same,fold change (FC),U-87 MG [3],27.6
same,fold change (FC),U-87 MG [4],3.4
same,fold change (FC),U-87 MG [5],16.9
same,fold change (FC),U-87 MG [6],10
same,fold change (FC),U-87 MG [7],2.4
same,fold change (FC),U-87 MG [8],2.4
same,fold change (FC),U-87 MG [9],2.8
same,fold change (FC),U-87 MG [10],18.9
same,fold change (FC),U-87 MG [11],2.7
same,fold change (FC),U-87 MG [12],2.3
same,fold change (FC),U-87 MG [13],11.8
same,fold change (FC),U-87 MG [14],3.1
COC(=O)c1cccc(/C=C/C(=O)c2cccc(O)c2)c1,fold change (FC),U-87 MG [15],3.1
same,fold change (FC),U-87 MG [16],5.4
same,fold change (FC),U-87 MG [17],1.9
same,fold change (FC),U-87 MG [18],2.9
same,fold change (FC),U-87 MG [19],5.1
same,fold change (FC),U-87 MG [20],10.2
same,fold change (FC),U-87 MG [21],3.6
same,fold change (FC),U-87 MG [22],1.9
same,fold change (FC),U-87 MG [23],4.7
same,fold change (FC),U-87 MG [24],4
same,fold change (FC),U-87 MG [25],2.7
same,fold change (FC),U-87 MG [26],5
